Measured values: publication PMC5912934 (ChemMedChem, 2017)

How the values were obtained:
[1] = tested on: MOLM-14 acute monocytic leukemia cells; experiment: IC50 proliferation assay; assay type: cell-based; settings: Homo sapiens, MOLM-14, 72 h, read-out: MOLM14 cancer cell line activity (IC50)
Procedure, shortened: (§1)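 Cells were grown at 37 °C in 5% CO2 in RPMI 1640 or DMEM with 10% heat-inactivated FBS and 1% glutamine, then seeded in 96-well plates the afternoon before treatment. About 18 h later, the test compound was semi-serially diluted in DMSO, then in growth medium, and added. After 72 h, WST-1 was added and plates were read after a further 4 h at 37 °C. Assays were run in triplicate.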

[2] = tested on: A549 adenocarcinomic human alveolar basal epithelial cells; experiment: IC50 proliferation assay; assay type: cell-based; settings: A549, 72 h, read-out: A549 cancer cell line activity (IC50)
Procedure, shortened: as §1

[3] = tested on: various cancer cell lines; experiment: Cancer cell line screening, all cell lines together; assay type: cell-based, human; settings: for IC50: Homo sapiens, read-out: IC50 in cancer cell lines, lowest value
HeLa cells = settings: read-out: IC50 against HeLa cells; cited from earlier work
[4] = Aqueous benchtop stability in phosphate buffer; assay type: physicochemical; settings: 25 μg/mL, pH 5.0, 7.0 and 7.5, room temperature, up to 24 hours
Procedure, shortened: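 Test compound at 1 mg/mL in anhydrous DMSO (stock) was spiked into phosphate buffer at 25 μg/mL, at pH 5.0, 7.0 and 7.5, and stirred at room temperature. Aliquots were taken at 0, 0.25, 0.5, 1, 4, 8 and 24 h and checked by TLC against a verified standard. Aliquots were then extracted twice with chloroform, and the residue was examined by 1H NMR to confirm the TLC findings.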

female nude mice = experiment: Maximum tolerated dose assay; assay type: in vivo
Stability in human serum = assay type: in vitro ADME; settings: pooled human serum, up to 24 hours
Procedure, shortened: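 The test compound came from a 1 mg/mL anhydrous DMSO stock and was incubated in pooled human serum […]. It followed the same workflow as the buffer test. Timed aliquots were taken up to 24 h and compared by TLC against a verified standard. Aliquots were then extracted with two chloroform portions, the solvent was removed, and the residue was analysed by 1H NMR to verify TLC.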

[5] = Mouse model pharmacokinetic study; settings: in vivo, 10 mg/kg
Procedure, shortened: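 Mouse plasma was analysed by a validated LC/MS/MS assay. Proteins were precipitated with an equal volume of acetonitrile after adding an internal standard (a related analogue, final 1000 ng/mL), then vortexed 10 min and centrifuged at 14,000 rpm. Standard ranges were 1–1,000 ng/mL for parent and 10–10,000 ng/mL for prodrug. Separation used a C18 column with a 0.1% formic acid/acetonitrile gradient at 1 mL/min. Detection was positive electrospray on a triple quadrupole.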

[6] = Aqueous benchtop stability at CCPC; assay type: physicochemical; settings: LC/MS; for deviation of recovered from expected concentration in aqueous solution: 5-500 ng/mL in 1:1 acetonitrile/Millipore H2O
Procedure, shortened: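 Prodrug and its parent were spiked at 5, 12.5, 25, 50, 125, 250 and 500 ng/mL into 1:1 acetonitrile/Millipore water. Both analytes were measured by LC/MS. Concentrations were quantified against a previously constructed calibration curve at the same concentrations.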

Mouse plasma stability = assay type: in vitro ADME
Procedure, shortened: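 Mouse plasma was spiked with 500 ng/mL prodrug and assayed for both prodrug and parent at 0, 5, 15, 30, 45, 60 and 90 min. Conversion was expressed as analyte counts to avoid differences between the two standard curves.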

γ-H2Ax in MOLM-14 cells = experiment: Gamma-H2Ax DNA damage assay in MOLM-14 cells; assay type: cell-based, human; settings: MOLM-14 cells grown in 0.5 and 4 μM for 24 hours
Procedure, shortened: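 MOLM-14 cells were seeded the evening before at 1×10^5 cells/mL in RPMI 1640/10% FBS. Controls were DMSO and 6.0 Gy gamma irradiation (collected after 1 h); treated cells were collected after 24 h. Cells were washed in PBS/2% serum, cytospun at 1.5×10^5 cells/slide, fixed 15 min in 4% PFA, permeabilised (Triton X-100 buffer), and blocked overnight in 10% FBS/PBS/0.1% Triton. Staining used anti-γ-H2Ax plus DyLight anti-mouse secondary with DAPI mount; slides were examined by fluorescence microscopy.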

Row | SMILES | IC50 [3] | IC50 (HeLa cells) | aqueous stability in phosphate buffer [4] | stability in human serum (Stability in human serum) | deviation of recovered from expected concentration in aqueous solution [6] | further results
1 | Clc1nc(Cl)c2[nH]ccc2n1 [Compound 5, 2,4-Dichloro-5H-pyrrolo[3,2-d]pyrimidine] | ≥ 0.014 µM | 19 ± 3 µM | – | – | – | IC50 [1]: 9.5 ± 3.1 µM; IC50 [2]: 14.5 ± 3.5 µM
2 | Clc1nc(Cl)c2[nH]cc(Br)c2n1 [Compound 6, 7-Bromo-2,4-dichloro-5H-pyrrolo[3,2-d]pyrimidine] | ≥ 0.014 µM | 0.92 ± 0.04 µM | stable | stable | – | toxicity relative to 7 (female nude mice; female, nude, mouse, in vivo): 2 fold
3 | Clc1nc(Cl)c2[nH]cc(I)c2n1 [Compound 7, 2,4-Dichloro-7-iodo-5H-pyrrolo[3,2-d]pyrimidine] | ≥ 0.014 µM | – | stable | stable | ≤ 5.7% | time to little to no detection of the compound in mouse plasma [5]: ≤ 70 min; deviation in plasma over the time frame investigated (Mouse plasma stability; mouse plasma, 0-90 minutes): 5.7%; stability in plasma (Mouse plasma stability; mouse plasma, time frame investigated (0-90 minutes)): excellent stability; DNA damage (γ-H2Ax staining) (γ-H2Ax in MOLM-14 cells): significant DNA damage
4 | Clc1nc(Cl)c2c(n1)c(I)cn2COCc1ccccc1 [Compound 8, 5-((Benzyloxy)methyl)-2,4-dichloro-7-iodo-pyrrolo[3,2-d]pyrimidine] | – | – | – | – | – | decrease of activity compared to the parent ([3]; fold, versus parent 7, Table 1 cell lines): ten-fold
5 | Cc1ccc(S(=O)(=O)n2cc(I)c3nc(Cl)nc(Cl)c32)cc1 [Compound 9, 2,4-Dichloro-7-iodo-5-tosyl-pyrrolo[3,2-d]pyrimidine] | – | – | stable | – | 15.8% | hydrolysis of 9 to 7 in aqueous solution ([6]; 1:1 acetonitrile/Millipore H2O): no observed hydrolysis; time to undetectable in biological media (Mouse plasma stability; biological media (Figure 4, mouse plasma)): ≤ 1 hour; conversion of 9 to 7 in mouse plasma (Mouse plasma stability; mouse plasma spiked with 500 ng/mL, 0-90 minutes): Significant conversion; increase in maximum tolerated dose compared to parent compound 7 (female nude mice; fold, versus 7): four-fold
